Data from ChEMBL document CHEMBL4130395, “Meroterpenoids with Protein Tyrosine Phosphatase 1B Inhibitory Activity from a Hyrtios sp. Marine Sponge” (J Nat Prod, 2017).
pIC50: −log10 of the molar value. The source made the active and inactive calls. The calls are words filed in the database; no cut-off is given here.

Columns and labels:
HL-60 = assay: Cytotoxicity against human HL60 cells at 30 uM after 48 hrs by MTS assay; type: cell-based; conditions: hl-60, 48 h
Procedure, shortened: (§1)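 Cells seeded in 96-well plates and grown 24 h, then treated 48 h with compound dissolved in DMSO at a 30 μM working concentration. MTS (20 μL) added and incubated 2 h at 37 °C for viability read-out; method described as MTT assay.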

HeLa = assay: Cytotoxicity against human HeLa cells at 30 uM after 48 hrs by MTS assay; type: cell-based; procedure, shortened: as §1
RPMI-8226 = assay: Cytotoxicity against human RPMI8226 cells at 30 uM after 48 hrs by MTS assay; type: cell-based; conditions: rpmi-8226, 48 h; procedure, shortened: as §1
[1] = target: T1, Tyrosine-protein phosphatase non-receptor type 1 (Homo sapiens) (UniProt P18031); assay: Inhibition of PTP1B (unknown origin) at 30 uM using p-nitrophenyl phosphate as substrate measured after 30 mins
T1 sequence (whole entry): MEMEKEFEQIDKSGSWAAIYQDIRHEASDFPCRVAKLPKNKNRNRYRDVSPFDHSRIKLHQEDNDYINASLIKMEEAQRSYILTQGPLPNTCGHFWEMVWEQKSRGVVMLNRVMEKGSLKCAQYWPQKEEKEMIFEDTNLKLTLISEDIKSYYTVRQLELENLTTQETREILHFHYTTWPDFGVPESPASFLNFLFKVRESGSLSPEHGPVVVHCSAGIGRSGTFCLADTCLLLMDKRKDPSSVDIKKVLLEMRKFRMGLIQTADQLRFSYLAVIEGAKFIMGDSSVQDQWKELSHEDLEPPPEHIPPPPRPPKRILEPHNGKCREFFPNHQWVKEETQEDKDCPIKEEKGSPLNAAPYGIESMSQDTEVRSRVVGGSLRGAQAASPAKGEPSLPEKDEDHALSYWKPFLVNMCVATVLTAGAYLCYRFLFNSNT
Procedure, shortened: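 30 nM PTP1B with 2 mM pNPP in 50 mM MOPS buffer, pH 6.5, with or without compound, 37 °C for 30 min. Stopped with 1 M NaOH; released pNP read at 405 nm absorbance. Oleanolic acid as positive control; IC50 from sigmoidal variable-slope dose-response fit.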

HepG2 = assay: Cytotoxicity against human HepG2 cells at 30 uM after 48 hrs by MTS assay; type: cell-based; conditions: hepg2, 48 h; procedure, shortened: as §1
[2] = target: T2, Tyrosine-protein phosphatase non-receptor type 1 (Homo sapiens, UniProt P18031); assay: Inhibition of PTP1B (unknown origin) using p-nitrophenyl phosphate as substrate measured after 30 mins
T2 sequence (P18031 whole entry): T1 sequence (whole entry)

| inhibition [1] | pIC50 [2] | SMILES | Activity (HL-60) | Activity (HeLa) | Activity (RPMI-8226) | Activity (HepG2) |
| --- | --- | --- | --- | --- | --- | --- |
| inactive |  | C=C1CCC[C@H]2[C@]3(C)Cc4oc(=O)cc(OC)c4[C@]3(C)CC[C@]12C | Non-Toxic | Non-Toxic | Non-Toxic | Non-Toxic |
| inactive |  | C=C1CCC[C@H]2[C@](C)(Cc3c(O)c(O)cc4ncoc34)[C@@H](C)CC[C@]12C [NAKIJINOL B] | Non-Toxic | Non-Toxic | Non-Toxic | Non-Toxic |
| inactive |  | C=C1CCC[C@@]23OC4=C(C[C@]2(C)[C@@H](C)CC[C@]13C)C(=O)C(OC)=CC4=O | Non-Toxic | Non-Toxic | Non-Toxic | Non-Toxic |
|  | 5.32 | C=C1CCC[C@H]2[C@](C)(Cc3c(O)c(O)cc4nc(C)oc34)[C@@H](C)CC[C@]12C | Non-Toxic | Non-Toxic | Non-Toxic | Non-Toxic |
